Data from ChEMBL document CHEMBL4387710, “Fragment-Based Discovery of an Apolipoprotein E4 (apoE4) Stabilizer” (J Med Chem, 2019).
Activity calls are given as the source filed them. The calls are words filed in the database; no cut-off is given here.

Tests used:
[1] = Binding affinity to N-terminal thrombin-recognition site-fused His6-tagged human apolipoprotein E4 N-terminal domain without leader sequence (1 to 164 residues) expressed in Escherichia coli BL21-(DE3)-T1R cells by 13C-HSQC NMR spectroscopy
[2] = Solubility of the compound in PBS by NMR method; type: physicochemical
[3] = organism: Homo sapiens; assay: Binding affinity to N-terminal thrombin-recognition site-fused His6-tagged human apolipoprotein E4 N-terminal domain without leader sequence (1 to 164 residues) expressed in Escherichia coli BL21-(DE3)-T1R cells assessed as breakdown of DMPG liposomes at 500 uM after 30 mins by dynamic light scattering analysis
In short: (§1)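 DMPG liposome breakdown assay: large DMPG liposomes incubated with apoE protein (N-terminal domain, or full-length wild-type from mammalian cells). Breakdown into smaller discoidal complexes is read as a fall in light-scattering intensity. Liposomes alone serve as control. Compound is tested as a dose series covering 15.6 to 500 μM.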

[4] = Binding affinity to full-length human recombinant C-terminal FLAG/His-tagged apolipoprotein E4 expressed in HEK293-6E cells by surface plasmon resonance assay
[5] = organism: Homo sapiens; assay: (§2) Binding affinity to human recombinant full-length N-terminal thrombin-recognition site-fused His6-tagged apolipoprotein E3 (1 to 299 residue) F257A/W246R/V269A/L279Q/V287E mutant expressed in Escherichia coli BL21-(DE3)-T1R cells assessed as change in melting temperature at 5 mM incubated for 15 mins by SYPRO orange dye-based thermal shift assay
In short: (§3)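 Thermal shift assay: compound added at 5 mM to full-length mutant apoE protein (apoE4 or apoE3). Stabilization is reported as the shift in melting temperature, in degrees.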

[6] = Binding affinity to N-terminal thrombin-recognition site-fused His6-tagged human apolipoprotein E4 N-terminal domain without leader sequence (1 to 164 residues) expressed in Escherichia coli BL21-(DE3)-T1R cells by surface plasmon resonance analysis
[7] = organism: Homo sapiens; assay: as §2, with “apolipoprotein E4” for “apolipoprotein E3”; in short: as §3
[8] = organism: Homo sapiens; assay: Binding affinity to full-length human recombinant C-terminal FLAG/His-tagged apolipoprotein E4 expressed in HEK293-6E cells assessed as breakdown of DMPG liposomes at 500 uM after 30 mins by dynamic light scattering analysis; type: cell-based; in short: as §1
[9] = Binding affinity to full-length human recombinant C-terminal FLAG/His-tagged apolipoprotein E3 expressed in HEK293-6E cells by surface plasmon resonance assay
[10] = tested on: Astrocyte; assay: Antineuroinflammatory activity in human induced pluripotent stem cell-derived astrocytes harboring apolipoprotein E4/4 assessed reduction in TNFalpha/IL-1beta/IFNgamma-stimulated IL-8 secretion preincubated for 1 hr followed by TNFalpha/IL-1beta/IFNgamma stimulation and measured after 24 hrs; type: functional, cell-based
[11] = tested on: Astrocyte; assay: Cytotoxicity against human induced pluripotent stem cell-derived astrocytes harboring apolipoprotein E4/4 assessed as effect on cell viability at 12.5 uM to 100 uM preincubated for 1 hr followed by TNFalpha/IL-1beta/IFNgamma stimulation and measured after 24 hrs by CellTiter-Glo luminescent cell viability assay; type: cell-based
[12] = organism: Homo sapiens; assay: as §2, with “apolipoprotein E4” for “apolipoprotein E3”, “at 1” for “at 5”
[13] = tested on: Astrocyte; assay: Antineuroinflammatory activity in human induced pluripotent stem cell-derived astrocytes harboring apolipoprotein E4/4 assessed reduction in TNFalpha/IL-1beta/IFNgamma-stimulated IL-6 secretion preincubated for 1 hr followed by TNFalpha/IL-1beta/IFNgamma stimulation and measured after 24 hrs; type: functional, cell-based

N=C(N)C1(c2cc(Cl)cc(-c3ccccc3)c2)CCC1
Kd [1]: 230 µM

N=C(N)C1(c2cccc(Cl)c2)CCC1
solubility [2]: ≥ 500 µM
Activity [3]: Active
Kd [1]: 900 µM
Kd [4]: 233 µM
ΔTm [5]: 0.5 °C
Kd [6]: 205 µM
ΔTm [7]: 4 °C
Activity [8]: Active
Kd [9]: 890 µM

CCNS(=O)(=O)c1ccc(-c2cc(Cl)cc(C3(C(=N)N)CCC3)c2)cc1
Kd [1]: 20 µM

CC(C)(O)c1ccc(-c2cc(Cl)cc(C3(C(=N)N)CCC3)c2)cc1
Kd [1]: 30 µM

CC(=O)NCc1ccc(-c2cc(Cl)cc(C3(C(=N)N)CCC3)c2)cc1
Kd [1]: 20 µM

N=C(N)C1(c2cc(Cl)cc(-c3ccc(CO)c(Cl)c3)c2)CCC1
Kd [1]: 8 µM

N=C(N)C1(c2cc(Cl)cc(-c3ccc(CN)cc3)c2)CCC1
Kd [1]: < 5 µM

CN(C)CCNC(=O)c1ccc(-c2cc(Cl)cc(C3(C(=N)N)CCC3)c2)cc1
Activity [10]: Dose-dependent effect
Kd [1]: < 5 µM
Activity [11]: Non-Toxic
ΔTm [12]: 4 °C
Activity [13]: Dose-dependent effect
